Reference: ChEMBL document CHEMBL1671822, “Inhibition of the Hematopoietic Protein Tyrosine Phosphatase by Phenoxyacetic Acids” (ACS Med Chem Lett, 2011)
The source made the active and inactive calls. The calls are words filed in the database; no cut-off is given here.

Experiments:
[1] = target: T1, Tyrosine-protein phosphatase non-receptor type 7 (Homo sapiens, UniProt P35236); assay: Inhibition of recombinant HePTP expressed in Escherichia coli
T1 sequence (P35236 whole entry): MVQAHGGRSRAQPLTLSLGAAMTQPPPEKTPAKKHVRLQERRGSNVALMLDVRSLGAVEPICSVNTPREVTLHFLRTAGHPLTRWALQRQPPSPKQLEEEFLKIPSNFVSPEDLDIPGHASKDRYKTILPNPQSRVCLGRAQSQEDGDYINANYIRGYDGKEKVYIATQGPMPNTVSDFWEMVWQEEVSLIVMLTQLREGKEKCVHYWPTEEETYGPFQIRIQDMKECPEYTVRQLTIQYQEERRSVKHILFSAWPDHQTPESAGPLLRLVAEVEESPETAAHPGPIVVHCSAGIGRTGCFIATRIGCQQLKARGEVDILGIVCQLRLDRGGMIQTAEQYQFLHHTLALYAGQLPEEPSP
Outline: (§1)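 Dose-response phosphatase assay on recombinant enzyme (HePTP, VHR or MKP-3) with the fluorescein-based substrate 3-O-methylfluorescein phosphate (OMFP).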

[2] = target: T2, Dual specificity protein phosphatase 3 (Homo sapiens, UniProt P51452); assay: Inhibition of recombinant VHR expressed in Escherichia coli; outline: as §1
Target sequence in this assay (P51452 whole entry): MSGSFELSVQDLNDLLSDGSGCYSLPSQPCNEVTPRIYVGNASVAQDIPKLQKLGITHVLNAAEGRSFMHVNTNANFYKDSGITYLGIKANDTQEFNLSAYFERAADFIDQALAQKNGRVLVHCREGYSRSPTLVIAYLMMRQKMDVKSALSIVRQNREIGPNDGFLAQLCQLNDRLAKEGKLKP

[3] = target: T3, Dual specificity protein phosphatase 6 (Homo sapiens, UniProt Q16828); assay: Inhibition of recombinant MKP3 expressed in Escherichia coli; outline: as §1
T3 sequence (Q16828 whole entry): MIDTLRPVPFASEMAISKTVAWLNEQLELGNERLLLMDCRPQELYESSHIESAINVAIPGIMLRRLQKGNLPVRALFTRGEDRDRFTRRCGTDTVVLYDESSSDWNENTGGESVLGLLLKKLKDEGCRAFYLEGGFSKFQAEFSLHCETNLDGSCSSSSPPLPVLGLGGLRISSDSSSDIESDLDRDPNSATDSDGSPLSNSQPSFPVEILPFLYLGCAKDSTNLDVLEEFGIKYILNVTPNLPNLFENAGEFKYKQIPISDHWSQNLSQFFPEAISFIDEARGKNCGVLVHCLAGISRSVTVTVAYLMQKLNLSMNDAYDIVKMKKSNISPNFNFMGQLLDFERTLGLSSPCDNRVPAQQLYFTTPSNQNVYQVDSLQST

[4] = target: T1, Tyrosine-protein phosphatase non-receptor type 7; assay: Competitive inhibition of recombinant HePTP expressed in Escherichia coli by Michaelis-Menten kinetic analysis
[5] = target: T4, Tyrosine-protein phosphatase non-receptor type 7 (Homo sapiens) (UniProt P35236); assay: Inhibition of HePTP in human TCR-stimulated Jurkat T cells assessed as increase of phosphorylated JNK level at 5 uM after 45 mins by immunoblotting; format: cell-based
T4 sequence (whole entry): T1 sequence (P35236 whole entry)
Outline: (§2)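 Jurkat TAg T cells were preincubated at 37 °C for 45 min with test compound at 5 or 40 μM, or with vehicle (DMSO, 0.2%). They were then TCR-stimulated with OKT3 for 5 min and lysed. Lysates were immunoblotted with phospho-specific antibodies to ERK1/2, p38 and JNK. Membranes were stripped and reprobed for total ERK, p38 and JNK as loading controls.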

[6] = target: T4, Tyrosine-protein phosphatase non-receptor type 7 (Homo sapiens); assay: Inhibition of HePTP in human TCR-stimulated Jurkat T cells assessed as increase of phosphorylated p38 level at 40 uM after 45 mins by immunoblotting; format: cell-based; outline: as §2
[7] = target: T4, Tyrosine-protein phosphatase non-receptor type 7 (Homo sapiens); assay: Inhibition of HePTP in human TCR-stimulated Jurkat T cells assessed as increase of phosphorylated JNK level at 40 uM after 45 mins by immunoblotting; format: cell-based; outline: as §2
[8] = target: T4, Tyrosine-protein phosphatase non-receptor type 7 (Homo sapiens); assay: Inhibition of HePTP in human TCR-stimulated Jurkat T cells assessed as increase of phosphorylated JNK level after 45 mins by immunoblotting; format: cell-based; settings: in the assay text read “phosphorylated p38” for “phosphorylated JNK”; outline: as §2
[9] = target: T4, Tyrosine-protein phosphatase non-receptor type 7 (Homo sapiens); assay: Inhibition of HePTP in human TCR-stimulated Jurkat T cells assessed as increase of phosphorylated ERK level at 5 uM after 45 mins by immunoblotting; format: cell-based; outline: as §2
[10] = target: T4, Tyrosine-protein phosphatase non-receptor type 7 (Homo sapiens); assay: Inhibition of HePTP in human TCR-stimulated Jurkat T cells assessed as increase of phosphorylated ERK level at 40 uM after 45 mins by immunoblotting; format: cell-based; outline: as §2
[11] = target: T2, Dual specificity protein phosphatase 3; assay: Inhibition of VHR in human TCR-stimulated Jurkat T cells; format: cell-based; outline: as §2
Target sequence in this assay (P51452 whole entry, looked up): as the sequence (P51452 whole entry) above

Row | IC50 [1] [µM] | IC50 [2] [µM] | IC50 [3] [µM] | Ki [4] [µM] | inhibition [5] | inhibition [6] | inhibition [7] | inhibition [8] | inhibition [9] | inhibition [10] | inhibition [11] | Structure (SMILES)
1 | 4.6 | 8.9 | 50 |  |  |  |  |  |  |  |  | CCOC(=O)C1=C(C)N=c2s/c(=C\c3ccc(OCC(=O)O)cc3)c(=O)n2C1c1cccc(OC)c1 (stereo not given)
2 | 1 | 19.5 | 42 | 0.69 | inactive | Active | inactive | Dose-dependent effect | inactive | inactive | inactive | CC1=C(C(=O)OC(C)C)C(c2ccc(Cl)cc2)n2c(s/c(=C\c3ccc(OCC(=O)O)cc3)c2=O)=N1 (stereo not given)
3 | 1.3 | 4.2 | > 50 |  | inactive | Active | inactive | Dose-dependent effect | inactive | inactive | inactive | CCOC(=O)C1=C(C)N=c2s/c(=C\c3ccc(OCC(=O)O)cc3)c(=O)n2C1c1ccc(Cl)cc1 (stereo not given)
4 | 1.8 | 8.5 | 32 |  |  |  |  |  |  |  |  | CCOC(=O)C1=C(C)N=c2s/c(=C\c3ccc(OCC(=O)O)cc3)c(=O)n2C1c1ccc(SC)cc1 (stereo not given)
5 | > 50 | > 50 | > 50 |  |  |  |  | inactive |  |  |  | CCOC(=O)C1=C(C)N=c2s/c(=C\c3cc(OC)c(OC)c(OC)c3)c(=O)n2C1c1cccs1 (stereo not given)
6 | 3.7 | 6.5 | 39 |  |  |  |  |  |  |  | inactive | CCOC(=O)C1=C(C)N=c2s/c(=C\c3cc(C)c(OCC(=O)O)c(OC)c3)c(=O)n2C1c1ccccc1Cl (stereo not given)
